In ChEMBL document CHEMBL1153954, “Promiscuous aggregate-based inhibitors promote enzyme unfolding” (J Med Chem, 2009) one finds Activity data, which are given here for one compound.

The structures appear in SMILES notation. The source made the active and inactive calls. No cut-off for these calls is given here.

This test concerns the target AmpC (Escherichia coli) (UniProt Q83TT7). Briefly: Inhibition of Escherichia coli AmpC assessed as induction of protein unfolding measured by trypsin mediated degradation of compound-AmpC enzyme complex at 250 uM after 15 mins by gel electrophoresis. An outline of the steps:
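AmpC β-lactamase (0.5 μM) in 50 mM KPi, pH 7.0, with or without aggregator at 250 μM (1% DMSO final). Trypsin (0.01 or 0.025 mg/mL) added after 5 min. Digestion ran at room temperature for 0 min to 4 h. Samples were boiled 2 min in DTT-containing loading buffer, run on SDS-PAGE, and the β-lactamase band was scored against compound-free enzyme.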

Sequence of AmpC (Escherichia coli) (Q83TT7 as listed by the source): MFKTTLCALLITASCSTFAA

For `Nc1c(/N=N/c2ccc(-c3ccc(/N=N/c4cc(S(=O)(=O)O)c5ccccc5c4N)cc3)cc2)cc(S(=O)(=O)O)c2ccccc12`, the outcome was Active.
